Measured values as given in article PMC5299621 (The Journal of General Physiology, 2017).
Each block holds one compound with its values, some of them ahead of it.

How the values were obtained:
[1] = target: hTRPM2 WT channel (Homo sapiens, UniProt O94759); assay: Whole-cell recording of ADPR-induced currents, HEK293 cells expressing WT hTRPM2; format: cell-based
[2] = target: hTRPM2 H1346W mutant (Homo sapiens, UniProt O94759, H1346W); assay: Whole-cell ADPR-induced currents, HEK293, H1346W mutant; format: cell-based
Sequence of hTRPM2 H1346W mutant (O94759 whole entry H1346W): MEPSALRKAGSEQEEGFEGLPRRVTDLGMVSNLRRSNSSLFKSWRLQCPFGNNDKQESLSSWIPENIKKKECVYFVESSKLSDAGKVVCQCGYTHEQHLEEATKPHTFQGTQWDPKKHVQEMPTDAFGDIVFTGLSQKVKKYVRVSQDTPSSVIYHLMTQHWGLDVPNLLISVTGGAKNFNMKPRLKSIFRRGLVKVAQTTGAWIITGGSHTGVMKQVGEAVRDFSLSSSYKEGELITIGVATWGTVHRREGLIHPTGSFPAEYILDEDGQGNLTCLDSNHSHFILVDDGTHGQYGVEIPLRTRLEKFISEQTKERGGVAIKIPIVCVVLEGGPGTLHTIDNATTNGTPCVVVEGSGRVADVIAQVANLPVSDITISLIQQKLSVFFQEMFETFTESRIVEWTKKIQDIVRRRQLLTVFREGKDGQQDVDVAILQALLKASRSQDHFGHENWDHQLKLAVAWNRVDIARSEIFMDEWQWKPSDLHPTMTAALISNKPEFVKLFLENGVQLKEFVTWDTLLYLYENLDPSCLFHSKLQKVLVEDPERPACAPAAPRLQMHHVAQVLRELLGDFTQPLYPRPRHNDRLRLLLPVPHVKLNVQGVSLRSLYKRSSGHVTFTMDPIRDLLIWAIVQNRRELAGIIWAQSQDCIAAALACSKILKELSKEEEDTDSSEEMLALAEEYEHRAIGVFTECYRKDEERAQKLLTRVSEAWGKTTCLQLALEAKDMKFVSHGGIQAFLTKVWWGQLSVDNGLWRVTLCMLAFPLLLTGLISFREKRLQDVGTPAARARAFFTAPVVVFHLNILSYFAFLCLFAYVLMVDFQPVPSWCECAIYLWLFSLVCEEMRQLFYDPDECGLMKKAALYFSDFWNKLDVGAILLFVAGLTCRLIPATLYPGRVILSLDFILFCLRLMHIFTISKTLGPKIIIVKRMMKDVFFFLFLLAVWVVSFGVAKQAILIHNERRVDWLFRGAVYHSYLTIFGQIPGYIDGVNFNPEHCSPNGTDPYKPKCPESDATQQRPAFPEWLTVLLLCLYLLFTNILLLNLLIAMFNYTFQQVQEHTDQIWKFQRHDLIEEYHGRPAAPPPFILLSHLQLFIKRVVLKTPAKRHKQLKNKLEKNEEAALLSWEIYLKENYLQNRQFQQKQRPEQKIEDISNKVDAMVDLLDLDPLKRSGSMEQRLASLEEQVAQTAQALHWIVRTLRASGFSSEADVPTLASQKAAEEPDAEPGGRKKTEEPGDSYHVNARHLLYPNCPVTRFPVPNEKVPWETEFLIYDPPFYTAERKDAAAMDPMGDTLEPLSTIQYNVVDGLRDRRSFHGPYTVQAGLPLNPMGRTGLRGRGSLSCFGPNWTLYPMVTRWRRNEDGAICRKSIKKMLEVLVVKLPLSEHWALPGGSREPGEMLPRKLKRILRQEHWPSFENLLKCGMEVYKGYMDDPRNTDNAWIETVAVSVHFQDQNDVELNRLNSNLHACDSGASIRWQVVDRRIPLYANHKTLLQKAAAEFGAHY

[3] = target: hTRPM2 T1347F mutant (Homo sapiens, UniProt O94759, T1347F); assay: Whole-cell ADPR-induced currents, HEK293, T1347F mutant; format: cell-based
Sequence of hTRPM2 T1347F mutant (O94759 whole entry T1347F): as the sequence (O94759 whole entry H1346W) above, with W1346H, T1347F counted along it

[4] = target: hTRPM2 T1347Y mutant (Homo sapiens, UniProt O94759, T1347Y); assay: Whole-cell ADPR-induced currents, HEK293, T1347Y mutant; format: cell-based
Sequence of hTRPM2 T1347Y mutant (O94759 whole entry T1347Y): as the sequence (O94759 whole entry H1346W) above, with W1346H, T1347Y counted along it

[5] = target: hTRPM2 L1379S mutant (Homo sapiens, UniProt O94759, L1379S); assay: Whole-cell ADPR-induced currents, HEK293, L1379S mutant; format: cell-based
Sequence of hTRPM2 L1379S mutant (O94759 whole entry L1379S): as the sequence (O94759 whole entry H1346W) above, with W1346H, L1379S counted along it

[6] = target: hTRPM2 S1391A mutant (Homo sapiens, UniProt O94759, S1391A); assay: Whole-cell ADPR-induced currents, HEK293, S1391A mutant; format: cell-based
Sequence of hTRPM2 S1391A mutant (O94759 whole entry S1391A): as the sequence (O94759 whole entry H1346W) above, with W1346H, S1391A counted along it

[7] = target: hTRPM2 E1409A mutant (Homo sapiens, UniProt O94759, E1409A); assay: Whole-cell ADPR-induced currents, HEK293, E1409A mutant; format: cell-based
Sequence of hTRPM2 E1409A mutant (O94759 whole entry E1409A): as the sequence (O94759 whole entry H1346W) above, with W1346H, E1409A counted along it

[8] = target: hTRPM2 E1409Q mutant (Homo sapiens, UniProt O94759, E1409Q); assay: Whole-cell ADPR-induced currents, HEK293, E1409Q mutant; format: cell-based
Sequence of hTRPM2 E1409Q mutant (O94759 whole entry E1409Q): as the sequence (O94759 whole entry H1346W) above, with W1346H, E1409Q counted along it

[9] = target: T1, hTRPM2 G1389A mutant (Homo sapiens, UniProt O94759, G1389A); assay: Whole-cell ADPR-induced currents, HEK293, G1389A mutant; format: cell-based; conditions: 3 µM and 100 µM ADPR (Fig. 3 C)
T1 sequence (O94759 whole entry G1389A): as the sequence (O94759 whole entry H1346W) above, with W1346H, G1389A counted along it
Procedure, shortened: (§1)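 HEK293 cells were cotransfected with 50 ng EGFP plus 1 µg WT or mutant hTRPM2 plasmid and recorded 24–36 h later, choosing cells of similar fluorescence and size. Recording was whole-cell at RT. […] Cells were held at 0 mV with a 500-ms ramp from −100 to 100 mV every 5 s. Currents were normalized to same-day mean maximal WT current. EC50 came from Hill fits. At least five cells per condition.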

[10] = target: hTRPM2 H1346F mutant (Homo sapiens, UniProt O94759, H1346F); assay: Whole-cell ADPR-induced currents, HEK293, H1346F mutant; format: cell-based; conditions: H1346F (Fig. 5 B)
Sequence of hTRPM2 H1346F mutant (O94759 whole entry H1346F): as the sequence (O94759 whole entry H1346W) above, with W1346F counted along it
Procedure, shortened: as §1

[11] = target: hTRPM2 T1347I mutant (Homo sapiens, UniProt O94759, T1347I); assay: Whole-cell ADPR-induced currents, HEK293, T1347I mutant; format: cell-based; conditions: T1347I (Fig. 5 C)
Sequence of hTRPM2 T1347I mutant (O94759 whole entry T1347I): as the sequence (O94759 whole entry H1346W) above, with W1346H, T1347I counted along it
Procedure, shortened: as §1

[12] = target: hTRPM2 R1433L mutant (Homo sapiens, UniProt O94759, R1433L); assay: Whole-cell ADPR-induced currents, HEK293, R1433L mutant; format: cell-based; conditions: R1433L (Fig. 5 E)
Sequence of hTRPM2 R1433L mutant (O94759 whole entry R1433L): as the sequence (O94759 whole entry H1346W) above, with W1346H, R1433L counted along it
Procedure, shortened: as §1

[13] = target: hTRPM2 R1433Q mutant (Homo sapiens, UniProt O94759, R1433Q); assay: Whole-cell ADPR-induced currents, HEK293, R1433Q mutant; format: cell-based; conditions: R1433Q (Fig. 5 E)
Sequence of hTRPM2 R1433Q mutant (O94759 whole entry R1433Q): as the sequence (O94759 whole entry H1346W) above, with W1346H, R1433Q counted along it
Procedure, shortened: as §1

[14] = target: hTRPM2 Y1349F mutant (Homo sapiens, UniProt O94759, Y1349F); assay: Whole-cell ADPR-induced currents, HEK293, Y1349F mutant; format: cell-based; conditions: Y1349F (Fig. 6 B)
Sequence of hTRPM2 Y1349F mutant (O94759 whole entry Y1349F): as the sequence (O94759 whole entry H1346W) above, with W1346H, Y1349F counted along it
Procedure, shortened: as §1

[15] = target: hTRPM2 Y1349S mutant (Homo sapiens, UniProt O94759, Y1349S); assay: Whole-cell ADPR-induced currents, HEK293, Y1349S mutant; format: cell-based; conditions: Y1349S (Fig. 6 B)
Sequence of hTRPM2 Y1349S mutant (O94759 whole entry Y1349S): as the sequence (O94759 whole entry H1346W) above, with W1346H, Y1349S counted along it
Procedure, shortened: as §1

[16] = target: hTRPM2 L1484A mutant (Homo sapiens, UniProt O94759, L1484A); assay: Whole-cell ADPR-induced currents, HEK293, L1484A mutant; format: cell-based; conditions: 3 µM and 100 µM ADPR (Fig. 3 C)
Sequence of hTRPM2 L1484A mutant (O94759 whole entry L1484A): as the sequence (O94759 whole entry H1346W) above, with W1346H, L1484A counted along it
Procedure, shortened: as §1

[17] = target: hTRPM2 D1287A mutant (Homo sapiens, UniProt O94759, D1287A); assay: Whole-cell ADPR-induced currents, HEK293, D1287A mutant; format: cell-based; conditions: ADPR 100 µM (Fig. 8)
Sequence of hTRPM2 D1287A mutant (O94759 whole entry D1287A): as the sequence (O94759 whole entry H1346W) above, with D1287A, W1346H counted along it
Procedure, shortened: as §1

[18] = target: hTRPM2 S1340A mutant (Homo sapiens, UniProt O94759, S1340A); assay: Whole-cell ADPR-induced currents, HEK293, S1340A mutant; format: cell-based; conditions: ADPR 100 µM (Fig. 8)
Sequence of hTRPM2 S1340A mutant (O94759 whole entry S1340A): as the sequence (O94759 whole entry H1346W) above, with S1340A, W1346H counted along it
Procedure, shortened: as §1

[19] = test system: TRPM2 E1409K mutation; conditions: ref Perraud et al., 2005, Tóth et al., 2014; cited from earlier work
[20] = target: T1, hTRPM2 G1389A mutant; assay: Whole-cell recording of calcium-induced TRPM2 currents, G1389A mutant; format: cell-based; conditions: 50 mM calcium, intracellular solution
Procedure, shortened: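 Transiently transfected HEK293 cells were compared with untransfected and WT-expressing cells by whole-cell recording at RT. Cells were held at 0 mV with a 500-ms ramp from −100 to 100 mV every 5 s. At least six cells per condition.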

[21] = target: T1, hTRPM2 G1389A mutant; assay: Whole-cell recording of H2O2-induced TRPM2 currents, G1389A mutant; format: cell-based; conditions: extracellular H2O2, 10 mM / 30 mM
Procedure, shortened: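 Whole-cell recording at RT was done on transiently transfected HEK293 cells, alongside untransfected and WT-expressing cells. Pipette: 147 mM NaCl, 0.05 mM EGTA, 1 mM MgCl2, 10 mM HEPES, pH 7.3. Cells were held at 0 mV with a 500-ms ramp from −100 to 100 mV every 5 s. At least six cells per condition.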

Sequence of hTRPM2 WT channel (O94759 whole entry): as the sequence (O94759 whole entry H1346W) above, with W1346H counted along it

- Hill slope [1]: 2.6
- Hill slope [2]: 2.0
- Hill slope [3]: 1.2
- Hill slope [4]: 1.3
- Hill slope [5]: 1.0
- Hill slope [6]: 2.7
- Hill slope [7]: 1.5
- Hill slope [8]: 1.6
- Channel activation by ADPR [9]: failed to be activated
- Channel sensitivity to ADPR [10]: completely insensitive
- Channel sensitivity to ADPR [11]: completely lost sensitivity
- Response to ADPR [12]: no response
- Response to ADPR [13]: no response
- Channel function with ADPR [16]: lack of channel function
- Activity induced by ADPR [17]: normal activity
- Activity induced by ADPR [18]: normal activity
Compound: adenosine diphosphate ribose [ADPR]
- Channel activation by ADPR [14]: did not significantly alter channel activation
- Channel activation by ADPR [15]: neither Y1349A nor Y1349S mutant could be activated
- Impact of mutation on ADPR binding to the NUDT9-H domain [19]: little impact

- Channel activation by calcium [20]: readily activated
Compound: [Ca+2] [calcium]

- H2O2-induced current [21]: failed to induce a current
Compound: OO [H2O2]
